The results in this text go back to ChEMBL document CHEMBL1134326, “C-16 artemisinin derivatives and their antimalarial and cytotoxic activities: syntheses of artemisinin monomers, dimers, trimers, and tetramers by nucleophilic additions to artemisitene” (J Med Chem, 2001).

What is called IC50 is the concentration needed to halve the response being measured. High values mean a need for much substance, low ones inhibition by little substance. A word on the EC50: it is the concentration that produces a half-maximal response.

A short description of data set [1]: Therapeutic index(TI) as IC50 of vero cells to that of EC50. The format is cell-based, Cricetulus griseus. The note with it: chinese hamster, read-out: Ti.
For data set [2], the system named is BC. Kind of data set: Cytotoxicity against BC cells. It counts as functional, cell-based. The note with it: Homo sapiens. The method in brief:
(§1)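 Colorimetric cytotoxicity assay after Skehan on KB, BC and vero cell lines. Maximum concentration tested 130 µM. Ellipticine was the positive control. IC50 is reported in µM.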

A further data set deals with Plasmodium falciparum. Kind of data set: Antimalarial activity against Plasmodium falciparum. The format is functional, organism-based. Put shortly: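 P. falciparum K1 (multidrug-resistant), asexual erythrocytic stage kept in continuous in vitro culture; microculture radioisotope method after Desjardins. EC50 is the concentration giving 50% reduction in parasite growth, measured as [3H]hypoxanthine uptake. Artemisinin and dihydroartemisinin served as standards.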

The subject of the next data set is Vero. Kind of data set: Cytotoxicity against vero cells. The format is functional, cell-based. The note with it: Chlorocebus sabaeus. The method in brief:
as §1

The nature of data set [3]: Cytotoxicity against KB cells. It counts as functional, cell-based. The note with it: Homo sapiens. Put shortly: as §1
Data set [4] is described as follows: Therapeutic index (TI) determined as IC50 of vero cells to that of EC50. The format is cell-based. The note with it: plasmodium falciparum, read-out: TI.
For another data set, the system named is KB. Put plainly: Cytotoxicity against KB cells. The format is functional, cell-based. The note with it: Homo sapiens. The method in brief:
as §1

In data set [5] the test system is BC. Put plainly: Cytotoxicity against BC cells. It counts as functional, cell-based. The note with it: Homo sapiens. Put shortly:
as §1

Take `CCCCCCC1(CC2C(=O)OC3OC4(C)CCC5C(C)CCC2C35OO4)C(=O)OC2OC3(C)CCC4C(C)CCC1C24OO3` (stereo not given): the selectivity ratio in data set [1] came out at 5. For the same compound, the results for the 50% inhibitory concentration (IC50) (with BC [2]; with Vero; in data set [3]) were 1300 nM, 2500 nM and 4000 nM, respectively. In addition, the EC50 in the data set on Plasmodium falciparum was 5 nM.

Take `CCCCC1(CC2C(=O)OC3OC4(C)CCC5C(C)CCC2C35OO4)C(=O)OC2OC3(C)CCC4C(C)CCC1C24OO3` (stereo not given): the selectivity ratio in data set [4] is above 3. Besides, the IA result in the data set with KB and in the data set on BC [5] was “Cytotoxic” throughout. Also, the EC50 with Plasmodium falciparum is 4.3 nM. The IC50 in the data set with Vero was above 130000 nM.

As to `CCC[C@@H]1C(=O)O[C@@H]2O[C@]3(C)CC[C@H]4[C@H](C)CC[C@@H]1[C@@]24OO3`, in data set [4], the selectivity ratio was above 1.2. Further, the IA result in the data set with KB and with BC [5] was “Cytotoxic” each time. Moreover, the EC50 in the data set on Plasmodium falciparum came to 11 nM. The same compound showed an IC50 in the data set on Vero above 130000 nM.

As for `C[C@@H]1CC[C@H]2[C@@H](Cc3ccc(F)cc3)C(=O)O[C@@H]3O[C@]4(C)CC[C@@H]1[C@]32OO4`, in data set [4], the selectivity ratio was determined as 1.9. Moreover, the IA result with KB and in the data set with BC [5] was “Cytotoxic” each time. For the same compound, a half-maximal effect in the data set with Plasmodium falciparum (EC50) was put at 6.7 nM. Moreover, in the data set on Vero, the IC50 was above 130000 nM.

On to `CCCC[C@H]1C(=O)O[C@@H]2O[C@]3(C)CC[C@H]4[C@H](C)CC[C@@H]1[C@@]24OO3`, for which the selectivity ratio in data set [4] was above 1.2. For the same compound, the IA result with KB and in the data set with BC [5] was “Cytotoxic” in each case. This compound also came in with an EC50 in the data set with Plasmodium falciparum of 11.3 nM. The compound further yielded an IC50 in the data set with Vero above 130000 nM.

Turning to `C[C@@H]1CC[C@H]2[C@@H](Cc3cccc(F)c3)C(=O)O[C@@H]3O[C@]4(C)CC[C@@H]1[C@]32OO4`, the selectivity ratio in data set [4] turned out to be 6.3. Further, the IA result in the data set on KB and in the data set on BC [5] was “Cytotoxic” throughout. Also, the EC50 in the data set on Plasmodium falciparum stood at 20.7 nM. Besides, the IC50 with Vero was above 130000 nM.

Turning to `CC1CCC2C(CCC(=O)c3ccc[nH]3)C(=O)OC3OC4(C)CCC1C32OO4` (stereo not given), the selectivity ratio in data set [4] is above 1.5. In addition, the IA entry in the data set on KB and in the data set with BC [5] was “Cytotoxic” in each case. Also, the EC50 in the data set with Plasmodium falciparum was determined as 8.8 nM. The compound further registered an IC50 in the data set with Vero above 130000 nM.

With `C[C@@H]1CC[C@H]2C(CCC(=O)c3ccc[nH]3)C(=O)O[C@@H]3O[C@]4(C)CC[C@@H]1[C@]32OO4` (stereo not given in full), the selectivity ratio in data set [4] was above 5.2. Further, the IA entry with KB and with BC [5] was “Cytotoxic” each time. This compound returned an EC50 in the data set with Plasmodium falciparum of 24.8 nM. The IC50 with Vero is above 130000 nM.

Take `COC(=O)C(C)(C)CC1C(=O)O[C@@H]2OC3(C)CC[C@H]4[C@H](C)CC[C@@H]1[C@@]24OO3` (single isomer, unassigned): the selectivity ratio in data set [4] is above 5. Also, the IA entry in the data set with KB and in the data set on BC [5] was “Cytotoxic” in each case. Moreover, in the data set with Plasmodium falciparum, the EC50 was above 26.1 nM. This compound returned an IC50 in the data set on Vero above 130000 nM.
